In ChEMBL document CHEMBL1128240, “Studies on new acidic azoles as glucose-lowering agents in obese, diabetic db/db mice” (J Med Chem, 1995):
Active and inactive are the calls of the source. No cut-off for these calls is given here.

Legend:
[1] = system: Mus musculus; assay: percentage change in plasma glucose concentration of drug treated mice relative to vehicle controls at 100 mg/kg (once daily perorally x 4) in groups of db/db mice; NA= not active; type: functional, organism-based; parameters: dose 100 mg/kg
Method in brief: (§1)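 Male C57BL/KsJ db/db mice (2-7 months, 35-60 g), 4 h fasted baseline tail blood on day 1; extremes excluded, randomized into groups (N = 4-6) of equal mean glucose. Dosed po as suspension in 2% Tween 80/saline on afternoons of days 1-3 (fed) and day 4 after 3 h fast. Plasma glucose (Abbott VP analyzer) 2 and 4 h post-dose, mean versus day-1 baseline; ANOVA with one-sided Dunnett's test against vehicle.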

[2] = Partition coefficient (logP); type: physicochemical; details: octanol/water
Method in brief: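 Manual shake-flask octanol/aqueous partition. Buffer was 0.01 M K2HPO4 at pH 7.4. Sample was shaken 1 min, equilibrated 4 h, and phases separated and centrifuged. Each phase was quantified by reverse-phase C18 HPLC (acetonitrile/0.01 M […] pH 3.5, 214 nm). Average of at least two runs.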

[3] = Dissociation constant measured by potentiometric titration (in duplicate) in 1:1 dioxane-water using a Fisher accumet pH meter model 630 and a Perkin-Elmer chart recorder model 56.; type: physicochemical
Method in brief: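 Apparent pKa from potentiometric titration with 0.1 N NaOH in dioxane–water (1:1). Sample concentration 0.2 mM, solvent 30 mL, 25 °C, titrant flow 0.17 mL/min. Value is the average of two runs. The system was conditioned and checked in duplicate against piperazine, allantoin, barbituric acid and ciglitazone standards.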

[4] = system: Mus musculus; assay: percentage change in plasma glucose concentration of drug treated mice relative to vehicle controls at 100 mg/kg (once daily perorally x 4) in groups of db/db mice compared to vehicle control; type: functional; details: route oral; method in brief: as §1
[5] = system: Mus musculus; assay: Percentage change in plasma glucose concentration of drug treated mice relative to vehicle controls at 100 mg/kg (once daily perorally x 4) in groups of db/db mice; NA = not active; type: functional, organism-based; parameters: dose 100 mg/kg; method in brief: as §1
[6] = system: Mus musculus; assay: percentage change in plasma glucose concentration of drug treated mice relative to vehicle controls at 20 mg/kg (once daily perorally x 4) in groups of db/db mice; NA = not active; type: functional, organism-based; parameters: dose 20 mg/kg; method in brief: as §1
[7] = system: Mus musculus; assay: percentage change in plasma glucose concentration of drug treated mice relative to vehicle controls at 20 mg/kg (once daily perorally x 4) in groups of db/db mice; type: functional; details: route oral; method in brief: as §1
[8] = system: Mus musculus; assay: percentage change in plasma glucose concentration of drug treated mice relative to vehicle controls at 53 mg/kg (once daily perorally x 4) in groups of db/db mice; NA = not active; type: functional, organism-based; parameters: dose 53 mg/kg; method in brief: as §1
[9] = system: Mus musculus; assay: percentage change in plasma glucose concentration of drug treated mice relative to vehicle controls at 20 mg/kg (once daily perorally x 4) in groups of db/db mice compared to vehicle control; type: functional; details: route oral; method in brief: as §1
[10] = system: Mus musculus; assay: percentage change in plasma glucose concentration of drug treated mice relative to vehicle controls at 100 mg/kg (once daily perorally x 4) in groups of db/db mice; Not active; type: functional, organism-based; parameters: dose 100 mg/kg; method in brief: as §1
[11] = system: Mus musculus; assay: percentage change in plasma glucose concentration of drug treated mice relative to vehicle controls at 73 mg/kg (once daily perorally x 4) in groups of db/db mice compared to vehicle control; type: functional; details: route oral; method in brief: as §1
[12] = system: Mus musculus; assay: percentage change in plasma glucose concentration of drug treated mice relative to vehicle controls at 5 mg/kg (once daily perorally x 4) in groups of db/db mice; not active, generally less than -15% change; type: functional, organism-based; parameters: dose 5 mg/kg; method in brief: as §1
[13] = system: Mus musculus; assay: percentage change in plasma glucose concentration of drug treated mice relative to vehicle controls at 20 mg/kg (once daily perorally x 4) in groups of db/db mice; Not active; type: functional, organism-based; parameters: dose 20 mg/kg; method in brief: as §1
[14] = system: Mus musculus; assay: percentage change in plasma glucose concentration of drug treated mice relative to vehicle controls at 27 mg/kg (once daily perorally x 4) in groups of db/db mice; NA = not active; type: functional, organism-based; parameters: dose 27 mg/kg; method in brief: as §1
[15] = system: Mus musculus; assay: percentage change in plasma glucose concentration of drug treated mice relative to vehicle controls at 5 mg/kg (once daily perorally x 4) in groups of db/db mice; type: functional; details: route oral; method in brief: as §1
[16] = system: Mus musculus; assay: percentage change in plasma glucose concentration of drug treated mice relative to vehicle controls at 100 mg/kg (once daily perorally x 4) in groups of db/db mice; type: functional; details: route oral; method in brief: as §1
[17] = system: Mus musculus; assay: Percentage change in plasma glucose concentration of drug treated mice relative to vehicle controls at 20 mg/kg (once daily perorally x 4) in groups of db/db mice; NA = not active

In the case of `C[n+]1nn(Cc2ccccc2)c([O-])c1Cc1ccc2ccccc2c1`, the Change [1] is reported as “inactive”.

For `CC1(COc2ccc(CC3SC(=O)NC3=O)cc2)CCCCC1` (stereo not given) [CIGLITAZONE], the logP [2] was 3.61, the pKa [3] was 7.8 and the Change [4] was -28%.

With `O=[N+]([O-])c1ccc(-c2n[nH]c(O)c2Cc2ccc3ccccc3c2)cc1` the Change [5] was “inactive”.

With `CCc1o[nH]c(=O)c1Cc1ccc2ccccc2c1` the Change [6] was “inactive”.

With `Cc1c(O)nnn1Cc1ccc2ccccc2c1` the Change [5] was “inactive”.

For `Cc1noc(O)c1Cc1ccc2ccccc2c1Br`, the Change [6] was “inactive”.

With `Cc1c(Cc2ccc3ccccc3c2)n[nH]c1O` the Change [6] was “inactive”.

With `Oc1[nH]nc(C(F)(F)C(F)(F)F)c1Cc1ccc2ccccc2c1` the Change [5] was “inactive”.

For `Cc1o[nH]c(=O)c1Cc1ccc2ccccc2c1Br`, the Change [6] was “inactive”.

In the case of `Oc1c(Cc2ccc3ccccc3c2)nnn1Cc1ccccc1`, the Change [5] is reported as “inactive”.

With `Oc1n[nH]nc1Cc1ccc2ccccc2c1` the Change [5] was “inactive”.

With `Cc1n[nH]c(O)c1CSc1nc2ccccc2[nH]1` the Change [1] was “inactive”.

In the case of `Oc1cc(Cc2ccc3ccccc3c2)n[nH]1`, the Change [5] is reported as “inactive”.

For `Oc1[nH]nc(C(F)(F)F)c1Cc1ccccc1`, the Change [7] was -18% and the Change [4] was -33%.

With `Oc1[nH]nc(-c2ccccc2)c1Cc1ccc2ccccc2c1` the Change [5] was “inactive”.

In the case of `Oc1[nH]nc(C(F)(F)F)c1Cc1ccc2c(c1)CCC(Cc1ccccc1)O2` (stereo not given), the Change [5] is reported as “inactive”.

With `COCc1noc(O)c1Cc1ccc2ccccc2c1` the Change [5] was “inactive”.

For `COC(=O)C(=O)/C=C(\O)c1ccc2ccccc2c1`, the Change [4] was -37%.

For `CC(C)c1n[nH]c(O)c1Cc1ccc2ccccc2c1`, the Change [4] was -30.4%.

With `Oc1cc(CSc2nc3ccccc3s2)n[nH]1` the Change [5] was “inactive”.

With `Oc1[nH]nc2c1CCc1sccc1-2` the Change [5] was “inactive”.

For `COCc1n[nH]c(O)c1Cc1ccc2ccccc2c1`, the Change [6] was “inactive” and the Change [4] was -39%.

For `Cc1n[nH]c(O)c1Cc1nc2ccccc2o1`, the Change [8] was “inactive”.

In the case of `Oc1[nH]nc(C(F)(F)C(F)(F)C(F)(F)F)c1Cc1ccc2ccccc2c1`, the Change [1] is reported as “inactive”.

Compound `Oc1[nH]nc(C(F)(F)F)c1Cc1ccc2sccc2c1` has a Change [9] of -29%.

With `Cc1o[nH]c(=O)c1Cc1ccccc1` the Change [5] was “inactive”.

For `O=C(O)CCc1ccc2ccccc2c1`, the logP ([2]; read-out: logP) was 1.09, the pKa [3] was 6.52 and the Change [10] was “inactive”.

For `Oc1onc(-c2ccccc2)c1Cc1ccc2ccccc2c1`, the Change [5] was “inactive”.

For `O=C(O)c1cc(-c2ccc3ccccc3c2)[nH]n1`, the Change [5] was “inactive”.

Compound `Nc1n[nH]c(O)c1Cc1ccc2ccccc2c1` has a Change [11] of -27%.

With `Oc1n[nH]c(O)c1Cc1ccc2ccccc2c1` the Change [5] was “inactive”.

Work on `Oc1[nH]nc(C(F)(F)F)c1Cc1ccc2nccnc2c1` yielded a Change [9] of -27%.

`Oc1[nH]nc(C(F)(F)F)c1Cc1ccc2c(c1)OCO2` showed a Change [9] of -38%.

For `Cc1onc(O)c1Cc1ccc2ccccc2c1`, the Change [9] was -25% and the Change [4] was -48%.

In the case of `CCc1n[nH]c(O)c1Cc1ccc2ccccc2c1`, the Change [12] is reported as “Not significant” and the Change [9] is reported as -32%.

In the case of `Cc1n[nH]c(O)c1Cc1ccc2c(c1)OCCO2`, the Change [9] is reported as -21%.

With `O=C1NC(=O)C(Cc2ccc3ccccc3c2)=C1O` the Change [13] was “inactive”.

In the case of `CCCc1o[nH]c(=O)c1Cc1ccc2ccccc2c1`, the Change [6] is reported as “inactive”.

For `Cc1n[nH]c(O)c1Cc1ccccc1`, the Change [5] was “inactive”.

For `Oc1[nH]ncc1Cc1ccc2ccccc2c1`, the Change [14] was “inactive”.

`O=C(O)C(=O)/C=C(\O)c1ccc2ccccc2c1` gave a Change [4] of -28%.

In the case of `Oc1[nH]nc2c1CCc1ccccc1-2`, the Change [5] is reported as “inactive”.

With `Oc1cc(CSc2ccc3ccccc3c2)no1` the Change [5] was “inactive”.

With `NNc1n[nH]c(O)c1Cc1ccc2ccccc2c1` the Change [5] was “inactive”.

With `Cc1n[nH]c(O)c1Cc1ccc2ccccc2c1` the Change [9] was -31% and the Change [4] was -42%.

In the case of `c1ccc2cc(Cc3nnn[nH]3)ccc2c1`, the logP ([2]; read-out: logP) is reported as 0.72, the pKa [3] is reported as 5.77 and the Change [13] is reported as “inactive”.

With `Oc1[nH]nc(C(F)(F)F)c1Cc1ccc2ccccc2c1` the Change [15] was -16%.

For `Cc1n[nH]c(O)c1Cc1cccc2ccccc12`, the Change [6] was “inactive”.

For `COC(=O)c1cc(-c2ccc3ccccc3c2)[nH]n1`, the Change [5] was “inactive”.

`Oc1[nH]nc(C(F)(F)F)c1Cc1ccc2c(Br)cccc2c1` showed a Change [9] of -22%.

In the case of `Cn1nnc(O)c1Cc1ccc2ccccc2c1`, the logP ([2]; read-out: logP) is reported as 2.12, the pKa [3] is reported as 9.11 and the Change [6] is reported as “inactive”.

For `Oc1cc(CSc2nc3ccccc3s2)no1`, the Change [5] was “inactive”.

In the case of `Cc1c(Cc2ccc3ccccc3c2)o[nH]c1=O`, the Change [5] is reported as “inactive”.

In the case of `Cc1[nH]oc(=O)c1Cc1ccc2ccccc2c1`, the Change [16] is reported as -17%.

With `Cc1n[nH]c(O)c1Cc1ccc2ccccc2c1Br` the Change [7] was -20%.

For `Oc1nnnn1Cc1ccc2ccccc2c1`, the Change [5] was “inactive”.

With `Oc1cc(C23CC4CC(CC(C4)C2)C3)n[nH]1` the Change [17] was “inactive”.
